Data from ChEMBL document CHEMBL4049457, “Pentafluorosulfanyl-Substituted Benzopyran Analogues As New Cyclooxygenase-2 Inhibitors with Excellent Pharmacokinetics and Efficacy in Blocking Inflammation” (J Med Chem, 2017).

Key:
[1] = target: Prostaglandin G/H synthase 1 (Homo sapiens, UniProt P23219); assay: Inhibition of human COX-1 preincubated for 15 mins followed by fluorometric substrate/heme addition for 15 mins subsequently incubated with arachidonic acid for 2 mins by fluorescence analysis; type: ADME
[2] = target: T1, Prostaglandin G/H synthase 2 (Homo sapiens, UniProt P35354); assay: Inhibition of recombinant human COX-2 preincubated for 15 mins followed by fluorometric substrate/heme addition for 15 mins subsequently incubated with arachidonic acid for 2 mins by fluorescence analysis
T1 sequence (P35354 whole entry): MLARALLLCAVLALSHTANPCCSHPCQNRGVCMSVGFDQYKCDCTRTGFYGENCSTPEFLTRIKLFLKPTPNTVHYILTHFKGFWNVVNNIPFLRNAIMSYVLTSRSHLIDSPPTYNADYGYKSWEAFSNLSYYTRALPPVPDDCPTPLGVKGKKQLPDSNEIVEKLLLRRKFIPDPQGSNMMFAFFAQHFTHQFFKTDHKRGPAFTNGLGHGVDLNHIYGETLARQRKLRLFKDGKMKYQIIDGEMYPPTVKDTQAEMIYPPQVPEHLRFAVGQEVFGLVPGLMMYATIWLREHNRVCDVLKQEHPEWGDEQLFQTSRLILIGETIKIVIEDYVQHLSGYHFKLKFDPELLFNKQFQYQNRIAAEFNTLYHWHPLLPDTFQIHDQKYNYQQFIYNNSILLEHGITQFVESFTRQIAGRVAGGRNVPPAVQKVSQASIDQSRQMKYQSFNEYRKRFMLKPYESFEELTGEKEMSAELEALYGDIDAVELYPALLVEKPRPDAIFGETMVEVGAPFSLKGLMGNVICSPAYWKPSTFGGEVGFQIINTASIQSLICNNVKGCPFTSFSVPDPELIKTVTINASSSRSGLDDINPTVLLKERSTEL

[3] = target: Voltage-gated inwardly rectifying potassium channel KCNH2 (Homo sapiens, UniProt Q12809); assay: Binding affinity to human ERG up to 50 uM after 2 hrs by fluorescence polarization assay
Method in brief: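 Fluorescence polarization tracer displacement kit: hERG membrane plus red tracer with compound or positive control, 2 h at room temperature, read with polarized excitation/emission filters; dofetilide-binding surrogate for hERG.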

[4] = (§1) Protein binding in human plasma at 10 uM after 5 hrs by rapid equilibrium dialysis; type: ADME, cell-free; settings: read-out: PPB (converted)
Method in brief: (§2)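 Rapid equilibrium dialysis against human plasma for 5 h; drug in plasma and buffer chambers quantified by LC/MS; bound % = [1 − (buffer/plasma concentration)] × 100, n = 3.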

[5] = tested on: Plasma; assay: as §1; type: ADME, cell-free; settings: 5 h, 10 µM; method in brief: as §2
[6] = tested on: Rattus norvegicus; assay: Antiinflammatory activity in carrageenan induced Sprague-Dawley rat model of inflammation assessed as reduction in PGE2 levels in air pouch administered via po 1 hr prior to carrageenan challenge measured 3 hrs post challenge by ELISA; type: functional
Method in brief: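 Male SD rats; 20 mL sterile air injected subcutaneously in back. Oral dosing in 0.5% carboxymethyl cellulose at 0.03–10 mg/kg (n = 6), vehicle control; 1 h later 6 mL 1% carrageenan into pouch (one day after pouch formation).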

[7] = tested on: Rattus norvegicus; assay: Antiinflammatory activity in carrageenan induced Sprague-Dawley rat model of inflammation assessed as reduction in paw edema administered via po 0.5 hrs prior to carrageenan challenge measured 1 to 4 hrs post challenge by plethysmometer; type: functional
Method in brief: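 Male SD rats dosed orally in 0.5% carboxymethyl cellulose at 1, 3, 10, 30, 100 mg/kg (n = 6), vehicle control, 0.5 h before carrageenan into right hind paw. Paw volume by water-displacement plethysmometer before and after injection; percent inhibition from paw-volume increment versus controls; ED50 fitted.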

[8] = tested on: Rattus norvegicus; assay: Antiinociceptive activity in carrageenan induced Sprague-Dawley rat model of pain assessed as reversal of paw thermal hyperalgesia administered via po 0.5 hrs prior to carrageenan challenge measured 3 hrs post challenge; type: functional
Method in brief: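 Male SD rats (180–220 g), 0.2 mL 3% λ-carrageenan subcutaneously into right hind paw; oral dosing in 0.5% carboxymethyl cellulose at 1–100 mg/kg (n = 6) 0.5 h before.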

[9] = tested on: Rattus norvegicus; assay: Antiarthritic activity in adjuvant-induced Lewis rat model of arthritis assessed as reduction in paw edema administered via oral gavage once daily starting from day 15 to 25 post adjuvant injection measured post last dose; type: functional; settings: 360 h
Method in brief: (§3)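 Adjuvant arthritis in male Lewis rats (170–200 g): 1 mg heat-killed M. tuberculosis in 0.2 mL mineral oil into tail base; responders (left hind paw >0.375 mL above day 0 at day 14) randomized, n = 6/group. Oral gavage once daily in 0.5% methylcellulose at 0.1–10 mg/kg, days 15–24. Day 25: plethysmometer paw volume, limb scores 0–4 (total 0–16), movement 0–3; ED50 derived.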

[10] = tested on: Rattus norvegicus; assay: Antiarthritic activity in adjuvant-induced Lewis rat model of arthritis assessed as reduction in arthritis score administered via oral gavage once daily starting from day 15 to 25 post adjuvant injection measured post last dose; type: functional; settings: 360 h; method in brief: as §3
[11] = tested on: Rattus norvegicus; assay: Antiarthritic activity in adjuvant-induced Lewis rat model of arthritis assessed as reduction in movement disorder administered via oral gavage once daily starting from day 15 to 25 post adjuvant injection measured post last dose; type: functional; settings: 360 h; method in brief: as §3
[12] = AUC (0 to infinity) in Sprague-Dawley rat at 5 mg/kg, po administered via gastric gavage by LC-MS/MS analysis; type: ADME, organism-based; set-up: dose 5 mg/kg, route oral, time infinity; settings: in vivo
[13] = Half-life in Sprague-Dawley rat at 5 mg/kg, po administered via gastric gavage by LC-MS/MS analysis; type: ADME, organism-based; settings: in vivo
[14] = Tmax in Sprague-Dawley rat at 5 mg/kg, po administered via gastric gavage by LC-MS/MS analysis; type: ADME, organism-based; settings: in vivo
[15] = Cmax in Sprague-Dawley rat at 5 mg/kg, po administered via gastric gavage by LC-MS/MS analysis; type: ADME, organism-based; set-up: dose 5 mg/kg, route oral; settings: in vivo
[16] = Oral bioavailability in Sprague-Dawley rat at 5 mg/kg administered via gastric gavage by LC-MS/MS analysis; type: ADME, organism-based; settings: in vivo
[17] = AUC (0 to infinity) in Sprague-Dawley rat at 5 mg/kg, iv by LC-MS/MS analysis; type: ADME, organism-based; set-up: dose 5 mg/kg, time infinity, route intravenous; settings: in vivo
[18] = Half-life in Sprague-Dawley rat at 5 mg/kg, iv by LC-MS/MS analysis; type: ADME, organism-based; settings: in vivo
[19] = Tmax in Sprague-Dawley rat at 5 mg/kg, iv by LC-MS/MS analysis; type: ADME, organism-based; settings: in vivo
[20] = Cmax in Sprague-Dawley rat at 5 mg/kg, iv by LC-MS/MS analysis; type: ADME, organism-based; set-up: dose 5 mg/kg, route intravenous; settings: in vivo
[21] = tested on: Rattus norvegicus; assay: Antiarthritic activity in adjuvant-induced Lewis rat model of arthritis assessed as inhibition of paw edema score at 10 mg/kg administered via oral gavage every 5 days starting from day 15 to 25 post adjuvant injection measured post last dose; type: functional
Method in brief: (§4)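 Lewis male rats (170–200 g) given 1 mg heat-killed M. tuberculosis in 0.2 mL mineral oil at tail base; rats with left hind paw volume increase >0.375 mL by day 14 selected. Compound dosed orally at 10 mg/kg every 5 days from day 15 (two doses). Scored day 25: paw volume, arthritis 0–16 (erythema/swelling), movement 0–3.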

[22] = tested on: Rattus norvegicus; assay: Antiarthritic activity in adjuvant-induced Lewis rat model of arthritis assessed as inhibition of arthritis score at 10 mg/kg administered via oral gavage every 5 days starting from day 15 to 25 post adjuvant injection measured post last dose; type: functional; method in brief: as §4
[23] = tested on: Rattus norvegicus; assay: Antiarthritic activity in adjuvant-induced Lewis rat model of arthritis assessed as inhibition of movement disorder score at 10 mg/kg administered via oral gavage every 5 days starting from day 15 to 25 post adjuvant injection measured post last dose; type: functional; method in brief: as §4

Chain of Prostaglandin G/H synthase 1 (P23219 whole entry): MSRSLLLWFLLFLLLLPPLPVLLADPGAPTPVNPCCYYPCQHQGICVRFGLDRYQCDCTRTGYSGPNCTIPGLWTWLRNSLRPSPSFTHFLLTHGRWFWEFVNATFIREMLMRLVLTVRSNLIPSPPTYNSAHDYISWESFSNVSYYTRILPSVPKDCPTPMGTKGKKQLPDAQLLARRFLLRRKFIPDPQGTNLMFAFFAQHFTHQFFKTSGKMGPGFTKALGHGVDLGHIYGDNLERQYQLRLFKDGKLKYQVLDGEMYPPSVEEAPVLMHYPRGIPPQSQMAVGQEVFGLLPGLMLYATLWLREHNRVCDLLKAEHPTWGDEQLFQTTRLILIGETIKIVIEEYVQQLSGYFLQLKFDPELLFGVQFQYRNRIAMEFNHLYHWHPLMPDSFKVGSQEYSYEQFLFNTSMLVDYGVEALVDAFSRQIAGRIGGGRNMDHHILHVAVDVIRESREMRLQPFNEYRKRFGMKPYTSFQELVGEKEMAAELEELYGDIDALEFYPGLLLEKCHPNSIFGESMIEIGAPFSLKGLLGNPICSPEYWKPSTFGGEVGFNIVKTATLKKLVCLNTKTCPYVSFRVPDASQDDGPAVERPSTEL
Chain of Voltage-gated inwardly rectifying potassium channel KCNH2 (Q12809 whole entry): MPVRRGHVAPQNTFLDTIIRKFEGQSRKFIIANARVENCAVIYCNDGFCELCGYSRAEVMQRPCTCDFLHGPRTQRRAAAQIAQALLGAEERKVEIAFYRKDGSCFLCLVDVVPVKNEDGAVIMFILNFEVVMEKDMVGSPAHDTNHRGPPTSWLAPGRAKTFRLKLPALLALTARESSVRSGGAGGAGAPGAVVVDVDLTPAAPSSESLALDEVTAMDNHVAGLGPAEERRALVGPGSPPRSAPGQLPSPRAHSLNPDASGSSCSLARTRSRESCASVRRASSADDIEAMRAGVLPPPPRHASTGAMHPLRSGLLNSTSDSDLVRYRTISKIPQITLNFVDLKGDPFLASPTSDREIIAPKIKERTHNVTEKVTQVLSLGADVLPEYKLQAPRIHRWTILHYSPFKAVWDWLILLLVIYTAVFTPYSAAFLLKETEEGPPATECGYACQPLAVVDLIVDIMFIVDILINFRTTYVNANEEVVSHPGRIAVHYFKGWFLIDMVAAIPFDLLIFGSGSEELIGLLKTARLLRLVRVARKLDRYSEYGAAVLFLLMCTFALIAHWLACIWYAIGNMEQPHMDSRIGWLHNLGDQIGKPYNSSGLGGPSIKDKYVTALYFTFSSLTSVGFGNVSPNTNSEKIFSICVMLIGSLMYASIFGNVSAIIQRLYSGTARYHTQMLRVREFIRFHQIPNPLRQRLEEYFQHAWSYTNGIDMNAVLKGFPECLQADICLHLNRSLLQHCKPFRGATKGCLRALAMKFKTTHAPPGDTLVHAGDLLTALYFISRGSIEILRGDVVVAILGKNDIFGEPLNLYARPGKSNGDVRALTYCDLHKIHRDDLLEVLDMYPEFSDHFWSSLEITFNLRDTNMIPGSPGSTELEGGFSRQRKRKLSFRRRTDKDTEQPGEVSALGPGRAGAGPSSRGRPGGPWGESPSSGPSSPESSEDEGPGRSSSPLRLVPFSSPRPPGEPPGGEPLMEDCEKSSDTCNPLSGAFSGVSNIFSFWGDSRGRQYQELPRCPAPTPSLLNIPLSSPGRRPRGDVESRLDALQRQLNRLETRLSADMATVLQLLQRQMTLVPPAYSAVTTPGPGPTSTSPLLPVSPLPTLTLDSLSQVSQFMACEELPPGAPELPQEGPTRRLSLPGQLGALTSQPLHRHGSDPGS

CCCc1cc(S(F)(F)(F)(F)F)cc2c1OC(C(F)(F)F)C(C(=O)O)=C2 (centres undefined)
IC50 [1]: > 10 µM | IC50 [2]: 46 nM | Activity [3]: Not Active

CCCCc1cc(S(F)(F)(F)(F)F)cc2c1OC(C(F)(F)F)C(C(=O)O)=C2 (centres undefined)
IC50 [1]: > 10 µM | IC50 [2]: 190 nM | fraction unbound at 5 h, 10 µM [4]: 0.0008 | Activity [3]: Not Active

O=C(O)C1=Cc2cc(S(F)(F)(F)(F)F)cc(Cc3ccccc3)c2OC1C(F)(F)F (centres undefined)
IC50 [1]: > 10 µM | IC50 [2]: > 100000 nM

O=C(O)C1=Cc2cc(S(F)(F)(F)(F)F)cc(Br)c2OC1C(F)(F)F (racemic)
IC50 [1]: > 10 µM | IC50 [2]: 56 nM

O=C(O)C1=Cc2cc(S(F)(F)(F)(F)F)cc(Br)c2O[C@@H]1C(F)(F)F
IC50 [1]: > 10 µM | IC50 [2]: 8 nM | fraction unbound at 5 h, 10 µM [4]: 0.0009

CN(C)CCCN1c2ccccc2Sc2ccc(Cl)cc21.Cl [CHLORPROMAZINE HYDROCHLORIDE]
PPB [5]: 99.82%

O=C(O)C1=Cc2ccc(S(F)(F)(F)(F)F)cc2OC1C(F)(F)F (centres undefined)
IC50 [1]: > 10 µM | IC50 [2]: > 10000 nM | fraction unbound at 5 h, 10 µM [4]: 0.0006

Cc1cc(S(F)(F)(F)(F)F)cc2c1OC(C(F)(F)F)C(C(=O)O)=C2 (centres undefined)
IC50 [1]: > 10 µM | IC50 [2]: 26 nM | fraction unbound at 5 h, 10 µM [4]: 0.0005 | Activity [3]: Not Active

O=CC1=Cc2cc(S(F)(F)(F)(F)F)cc(Br)c2OC1C(F)(F)F (centres undefined)
IC50 [1]: > 10 µM | IC50 [2]: > 10000 nM

O=C(O)C1=Cc2cc(S(F)(F)(F)(F)F)ccc2O[C@@H]1C(F)(F)F
IC50 [1]: > 30 µM | IC50 [2]: 10 nM | fraction unbound at 5 h, 10 µM [4]: 0.0004 | Activity [3]: Not Active

CCc1cc(S(F)(F)(F)(F)F)cc2c1OC(C(F)(F)F)C(C(=O)O)=C2 (centres undefined)
IC50 [1]: > 10 µM | IC50 [2]: 60 nM | Activity [3]: Not Active

Cc1ccc(-c2cc(C(F)(F)F)nn2-c2ccc(S(N)(=O)=O)cc2)cc1 [CELECOXIB]
ED50 [6]: 0.69 mg/kg | ED50 [7]: 2.8 mg/kg | ED50 [8]: 5 mg/kg | ED50 [9]: 1.6 mg/kg | ED50 [10]: 0.71 mg/kg | ED50 [11]: 9.2 mg/kg

O=C(O)C1=Cc2cc(S(F)(F)(F)(F)F)cc(Br)c2O[C@H]1C(F)(F)F
IC50 [1]: > 10 µM | IC50 [2]: 340 nM | fraction unbound at 5 h, 10 µM [4]: 0.0005

O=C(O)C1=Cc2cc(S(F)(F)(F)(F)F)ccc2OC1C(F)(F)F (centres undefined)
IC50 [1]: > 10 µM | IC50 [2]: 18 nM | fraction unbound at 5 h, 10 µM [4]: 0.001 | Activity [3]: Not Active | AUC(0-inf) [12]: 414 µg·h/mL | half-life [13]: 750 min | Tmax [14]: 7.75 h | Cmax [15]: 15300 ng/mL | bioavailability [16]: 100 to 114% | AUC(0-inf) [17]: 364 µg·h/mL | half-life [18]: 1040 min | Tmax [19]: 1.98 min | Cmax [20]: 31700 ng/mL | Activity [6]: Dose-dependent effect | ED50 [6]: 0.37 mg/kg | Activity [7]: Dose-dependent effect | ED50 [7]: 4 mg/kg | Activity [8]: Dose-dependent effect | ED50 [8]: 2.8 mg/kg | ED50 [9]: 0.093 mg/kg | ED50 [10]: 0.094 mg/kg | ED50 [11]: 0.12 mg/kg | inhibition in vivo at 10 mg/kg [21]: 66.9% | inhibition in vivo at 10 mg/kg [22]: 69.6% | inhibition in vivo at 10 mg/kg [23]: 79.2%

O=C(O)C1=Cc2cc(S(F)(F)(F)(F)F)ccc2O[C@H]1C(F)(F)F
IC50 [1]: > 10 µM | IC50 [2]: 302 nM

O=CC1=Cc2cc(S(F)(F)(F)(F)F)ccc2OC1C(F)(F)F (centres undefined)
IC50 [1]: > 10 µM | IC50 [2]: > 10000 nM
